Bioassay records from PubChem.
TRPC4 block – inhibitors of mouse TRPC4 channel; HEK293 TRPC4beta/mu-opioid, DAMGO-evoked Fluo4 calcium flux; stronger effect = lower value; 300,000 tested, 0.39% active; AID 2247; B-score at 10 µM; Q9QUQ5;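 active = B-score over 3 SD under the library average, no early fluorescence shift, positive overall ratio signal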
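Material: HEK293 cells with stable TRPC4beta plus mu-opioid receptor expression / Probe or stimulus: DAMGO in two steps, submaximal then maximal / Compound: single concentration per test compound / Technique: kinetic Fluo4 fluorescence imaging of calcium influx / Read-out: per-well B score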
TRPC6 inh – mouse TRPC6 channel inhibition. Q61143. HEK293-TRPC6, membrane potential dye, ACh-evoked depolarization; stronger effect = lower value. B-score at 10 µM. 310,000 tested, 1.1% active;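 active = B-score under library mean minus 3 SD, initial fluorescence not abnormally high, positive integrated signal ratio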;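 also: B-score derived from integrated fluorescence ratio over the kinetic read; more negative B-score means stronger inhibition of depolarization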
TRPC4 PAM – TRPC4 (mouse) allosteric potentiation | HEK293 TRPC4beta/mu-opioid, DAMGO EC20, Fluo-4 Ca2+ flux; stronger effect = higher value | B-score at 10 µM | 310,000 tested, 0.42% active | AID 2227;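 active = B-score of calcium response area above 5 SD of library B-scores, with initial fluorescence ratio within 5 SD of library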
TRPC6 activator – activates the mouse TRPC6 cation channel; HEK293-TRPC6 membrane potential dye fluorescence; stronger effect = higher value; B-score at 10 µM; 310,000 tested, 0.13% active; AID 2550;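 active = B-score of the integrated fluorescence ratio above library mean plus 3 SD, and starting fluorescence ratio within library mean plus 5 SD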;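 also: higher score means more depolarization so channel activation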
CR mimetic SO – caloric restriction mimetics inhibiting age-related superoxide in yeast; S. cerevisiae aged cells, superoxide DHE fluorescence; stronger effect = lower value; superoxide response (% of plate mean), % at 10 µM; 330,000 tested, 0.18% active; AID 2690;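 active = superoxide response under a set limit, about three screen SD below normal, cut at about 65% in these data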;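 also: yeast aged for seven days with compound at 30 °C before DHE staining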
TRPC4 agonist – TRPC4 (mouse) channel activation. Q9QUQ5. HEK293 TRPC4beta/mu-opioid, Fluo4 calcium fluorescence; stronger effect = higher value. B-score at 10 µM. 310,000 tested, 0.49% active. AID 2237;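 active = B-score above 5 SD of library B-scores, and initial fluorescence ratio not above library mean plus 5 SD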;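 also: positive B-score marks a calcium rise read as TRPC4 activation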
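Material: TRPC4beta and mu-opioid receptor HEK293 stable cells | Incubation: 45 min room-temperature Fluo4 loading, 110 s read | Detection: Kinetic Fluo4 calcium fluorescence | Measure: Integrated baseline-normalised fluorescence ratio, converted to per-well B score | Benchmarks: Low control buffer alone, high control maximal DAMGO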
Superoxide pick – confirmation of caloric restriction mimetics inhibiting yeast age-related superoxide. shares compounds with CR mimetic SO. S. cerevisiae aging, superoxide DHE fluorescence; stronger effect = lower value. superoxide response (% of plate), % at 10 µM. 850 tested, 1% active;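 active = superoxide signal below 65% of the plate average of sample wells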;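 also: cells aged with compound for 7 days at 30 degrees C before staining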
DHE counter – compound alters DHE oxidation or fluorescence in yeast; shares compounds with CR mimetic SO; S. cerevisiae BY4741, flow cytometry; stronger effect = lower value; fluorescence response, % at 10 µM; 850 tested, under 10 active;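 active = fluorescence response below 15%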;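 also: lower means stronger quenching of DHE signal or ROS scavenging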
A number is an active result. Rows were chosen to be rich in hits. Some 2.3% of all compounds tested hit in one or more screens of this group.

What do the screens show for `CCc1ccc(NC(=O)CSc2nnc(-c3ccco3)o2)cc1`?
TRPC4 block: inactive; TRPC6 inh: inactive; TRPC4 PAM: inactive; TRPC6 activator: inactive; CR mimetic SO: 65; TRPC4 agonist: inactive; Superoxide pick: inactive; DHE counter: inactive

What do the screens show for `COc1ccccc1N(CC(=O)NC1CCCCC1)S(C)(=O)=O`?
TRPC4 block: inactive; TRPC6 inh: inactive; TRPC4 PAM: inactive; TRPC6 activator: inactive; CR mimetic SO: inactive; TRPC4 agonist: inactive

Results for Cc1ccc(S(=O)(=O)N(CC(=O)Nc2ccc(C(N)=O)cc2)C(=O)N2CCN(C)CC2)cc1 ?
TRPC4 block: inactive; TRPC6 inh: inactive; TRPC4 PAM: inactive; TRPC6 activator: inactive; CR mimetic SO: 65; TRPC4 agonist: inactive; Superoxide pick: inactive; DHE counter: inactive

How did O=C(O)c1c(N2CCCCC2)ccc([N+](=O)[O-])c1N1CCCCC1 do in these assays?
TRPC4 block: inactive; TRPC6 inh: inactive; TRPC4 PAM: inactive; TRPC6 activator: inactive; CR mimetic SO: 53; TRPC4 agonist: inactive; Superoxide pick: inactive; DHE counter: inactive

What do the screens show for `CCN(CC)S(=O)(=O)N1CCC(C(=O)NC2CCCC2)CC1`?
TRPC4 block: inactive; TRPC6 inh: inactive; TRPC4 PAM: inactive; TRPC6 activator: inactive; CR mimetic SO: 64; TRPC4 agonist: inactive; Superoxide pick: inactive; DHE counter: inactive

What do the screens show for `CNC(=O)COc1ccc(Nc2nnc(-c3ccc(C)c(S(N)(=O)=O)c3)c3ccccc23)cc1`?
TRPC4 block: inactive; TRPC6 inh: inactive; TRPC4 PAM: inactive; TRPC6 activator: inactive; CR mimetic SO: 42; TRPC4 agonist: inactive; Superoxide pick: inactive; DHE counter: inactive

Results for O=C(NCc1ccncc1)C(=O)NCC(c1ccco1)N1CCN(c2ccccc2F)CC1 (stereo not given) ?
TRPC4 block: inactive; TRPC6 inh: inactive; TRPC4 PAM: inactive; TRPC6 activator: inactive; CR mimetic SO: inactive; TRPC4 agonist: inactive

What do the screens show for `CCOC(=O)C1=NNC(C(=O)c2ccc(C)cc2)C1c1ccc(OC)cc1` (stereo not given)?
TRPC4 block: inactive; TRPC6 inh: inactive; TRPC4 PAM: inactive; TRPC6 activator: inactive; CR mimetic SO: inactive; TRPC4 agonist: inactive

What do the screens show for `CC(C)CN1C(=O)C(=O)N(CC(=O)Nc2cccc(Cl)c2Cl)C1=O`?
CR mimetic SO: inactive

What do the screens show for `CC(OC(=O)c1ccccn1)C(=O)Nc1nc(-c2ccc(F)c(F)c2)cs1` (stereo not given)?
CR mimetic SO: inactive

Results for CC1CCCCN1S(=O)(=O)c1ccc(C(=O)Nc2nnc(C3=COCCO3)o2)cc1 (stereo not given) ?
TRPC4 block: inactive; TRPC6 inh: inactive; TRPC4 PAM: inactive; TRPC6 activator: inactive; CR mimetic SO: inactive; TRPC4 agonist: inactive; Superoxide pick: inactive; DHE counter: inactive

How did O=C1c2cc(S(=O)(=O)N(CCO)CCO)ccc2-c2ccc(S(=O)(=O)N(CCO)CCO)cc21 do in these assays?
TRPC4 block: inactive; TRPC6 inh: inactive; TRPC4 PAM: inactive; TRPC6 activator: inactive; CR mimetic SO: inactive; TRPC4 agonist: inactive

How did Cc1cc(=O)[nH]c(N/N=C/c2c(F)c(F)c(F)c(F)c2F)n1 do in these assays?
TRPC4 block: inactive; TRPC6 inh: inactive; TRPC4 PAM: inactive; TRPC6 activator: inactive; CR mimetic SO: inactive; TRPC4 agonist: inactive

What do the screens show for `CCN(CC)CCN1C(=O)C(O)=C(C(=O)c2cc3cccc(OC)c3o2)C1c1ccc(F)cc1` (stereo not given)?
TRPC4 block: inactive; TRPC6 inh: inactive; TRPC4 PAM: inactive; TRPC6 activator: inactive; CR mimetic SO: inactive; TRPC4 agonist: inactive

How did CC(=O)n1c2ccccc2c2ccccc21 do in these assays?
TRPC4 block: inactive; TRPC6 inh: inactive; TRPC4 PAM: inactive; TRPC6 activator: inactive; CR mimetic SO: inactive; TRPC4 agonist: inactive; Superoxide pick: inactive; DHE counter: inactive

What do the screens show for `CCOc1ccccc1-n1c(N)c(C(N)=O)sc1=S`?
TRPC4 block: inactive; TRPC6 inh: inactive; TRPC4 PAM: inactive; TRPC6 activator: inactive; CR mimetic SO: inactive; TRPC4 agonist: inactive

Results for CN(CCO)S(=O)(=O)c1ccc2c(c1)C(=NN)c1cc(S(=O)(=O)N(C)CCO)ccc1-2 ?
TRPC4 block: inactive; TRPC6 inh: inactive; TRPC4 PAM: inactive; TRPC6 activator: inactive; CR mimetic SO: 65; TRPC4 agonist: inactive; Superoxide pick: inactive; DHE counter: inactive

How did COc1ccc(CCNc2nc(=S)[nH]c3cc(OC)c(OC)cc23)cc1OC do in these assays?
TRPC4 block: inactive; TRPC6 inh: inactive; TRPC4 PAM: inactive; TRPC6 activator: inactive; CR mimetic SO: 63; TRPC4 agonist: inactive; Superoxide pick: inactive; DHE counter: inactive

What do the screens show for `CCCCN1CCc2c([nH]c3ccccc23)C1=O`?
TRPC4 block: inactive; TRPC6 inh: inactive; TRPC4 PAM: inactive; TRPC6 activator: inactive; CR mimetic SO: inactive; TRPC4 agonist: inactive

Results for Cc1ccc(S(=O)(=O)Nc2c(C)cc(C)nc2Cl)cc1 ?
TRPC4 block: inactive; TRPC6 inh: inactive; TRPC4 PAM: inactive; TRPC6 activator: inactive; CR mimetic SO: 50; TRPC4 agonist: inactive; Superoxide pick: inactive; DHE counter: inactive

How did O=C1C(C=NCCN2CCOCC2)=C(O)c2ccccc21 do in these assays?
TRPC4 block: inactive; TRPC6 inh: inactive; TRPC4 PAM: inactive; TRPC6 activator: inactive; CR mimetic SO: inactive; TRPC4 agonist: inactive

Results for COc1ccc(Cl)cc1S(=O)(=O)N1CCCC1=O ?
TRPC4 block: inactive; TRPC6 inh: inactive; TRPC4 PAM: inactive; TRPC6 activator: inactive; CR mimetic SO: inactive; TRPC4 agonist: inactive; Superoxide pick: inactive; DHE counter: inactive

How did COc1ccccc1C(c1nnnn1Cc1ccccc1)N1CCN(C2CCCC2)CC1 (stereo not given) do in these assays?
TRPC4 block: inactive; TRPC6 inh: inactive; TRPC4 PAM: inactive; TRPC6 activator: inactive; CR mimetic SO: inactive; TRPC4 agonist: inactive

Results for COc1cc(C(=O)N2CCN(C(=O)c3cc(-c4ccccc4)n[nH]3)CC2)cc(OC)c1OC ?
TRPC4 block: inactive; TRPC6 inh: inactive; TRPC4 PAM: inactive; TRPC6 activator: inactive; CR mimetic SO: 63; TRPC4 agonist: inactive; Superoxide pick: inactive; DHE counter: inactive

What do the screens show for `Cc1cc(F)ccc1S(=O)(=O)Nc1nc2ccccc2nc1Cl`?
TRPC4 block: inactive; TRPC6 inh: inactive; TRPC4 PAM: inactive; TRPC6 activator: inactive; CR mimetic SO: inactive; TRPC4 agonist: inactive

What do the screens show for `Cc1nc2ccc(NC(=O)c3nn(CC(C)C)c(=O)c4ccccc34)cc2s1`?
TRPC4 block: inactive; TRPC6 inh: inactive; TRPC4 PAM: inactive; TRPC6 activator: inactive; CR mimetic SO: 57; TRPC4 agonist: inactive; Superoxide pick: inactive; DHE counter: inactive

How did O=C(CSc1ccc2nnc(-c3ccncc3)n2n1)Nc1ccc2c(c1)OCO2 do in these assays?
TRPC4 block: inactive; TRPC6 inh: inactive; TRPC4 PAM: inactive; TRPC6 activator: inactive; CR mimetic SO: inactive; TRPC4 agonist: inactive
